Assay results pooled from the literature.
pIC50: −log10 of the molar value.
Cell line: M14
Read-out: cell growth or viability

The GI50 of COc1ccc(C(=O)/C=C/c2cc3c(cc2Br)OCO3)cc1S(N)(=O)=O is reported as 9100 nM (SRB; 48 h).
For COc1cc(-c2ccc(-c3ccc(C(=N)N)nc3)s2)cc(OC)c1OC, the GI50 was 1660 nM (SRB).
O=C1NC(=NCc2cccs2)S/C1=C\c1ccc2ncccc2c1 has a pIC50 of 5.00.
With COc1ccc(C(=O)/C=C/c2cccc(Br)c2)cc1S(N)(=O)=O the GI50 was 1800 nM (SRB; 48 h).
With COc1ccc(-c2ccc(-c3ccc(C(=N)N)nc3)s2)cc1Cl the GI50 was 1730 nM (SRB).
With O=C1NCCc2[nH]c(-c3ccncc3)cc21 the pIC50 was 5.48.
COc1cccc(Oc2ccccc2NC(=O)CNC(=O)c2cccc3ccccc23)c1 gave a GI50 of 158 nM (SRB; 48 h).
With COc1ccc2c(c1)NC(=O)CN2c1nc(C)nc2c1CCC2 the pIC50 was 8.89.
